# High-throughput results: PubChem BioAssay, The Scripps Research Institute Molecular Screening Center
# An excerpt weighted towards active compounds, which were near 2.2% of everything screened.
# M1 ag: human M1 muscarinic receptor agonism | activation, % at 3 µM | CHO-K1 hM1, Fluo-8 calcium fluorescence, agonist mode; 0% DMSO, 100% acetylcholine EC100 | AID 588814 | 0.33% of 360,000 active | P11229;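 active means activation above the run's mean compound activation plus 3 SD, cut at about 16% in these data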;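 further: peak over basal fluorescence ratio within a 140 s kinetic read after compound addition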
# M1 antag: human CHRM1 antagonism; 1.3% of 360,000 active; P11229; inhibition, % at 3 µM; CHO-K1 hM1, Fluo-8 calcium fluorescence, ACh EC80 antagonist;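 active means percent inhibition above its own plate's cutoff, namely the mean of that plate's compound wells plus 3 SD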;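 further: peak over basal fluorescence ratio during 140 s after agonist addition; 0% = ACh EC80 plus DMSO and 100% = DMSO alone without agonist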
# M5 ag: CHRM5 agonism in calcium assay; 0.19% of 360,000 active; CHO-K1 hM5 cells, Fluo-8 calcium fluorescence; 0% DMSO wells, 100% maximal acetylcholine response; P08912; activation, % at 3 µM;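 active means activation above the run's mean over test compounds plus 3 SD, cut at about 23% in these data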;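 further: signal is peak over basal fluorescence ratio across the kinetic read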
# Target sequence (P08912 whole entry, looked up): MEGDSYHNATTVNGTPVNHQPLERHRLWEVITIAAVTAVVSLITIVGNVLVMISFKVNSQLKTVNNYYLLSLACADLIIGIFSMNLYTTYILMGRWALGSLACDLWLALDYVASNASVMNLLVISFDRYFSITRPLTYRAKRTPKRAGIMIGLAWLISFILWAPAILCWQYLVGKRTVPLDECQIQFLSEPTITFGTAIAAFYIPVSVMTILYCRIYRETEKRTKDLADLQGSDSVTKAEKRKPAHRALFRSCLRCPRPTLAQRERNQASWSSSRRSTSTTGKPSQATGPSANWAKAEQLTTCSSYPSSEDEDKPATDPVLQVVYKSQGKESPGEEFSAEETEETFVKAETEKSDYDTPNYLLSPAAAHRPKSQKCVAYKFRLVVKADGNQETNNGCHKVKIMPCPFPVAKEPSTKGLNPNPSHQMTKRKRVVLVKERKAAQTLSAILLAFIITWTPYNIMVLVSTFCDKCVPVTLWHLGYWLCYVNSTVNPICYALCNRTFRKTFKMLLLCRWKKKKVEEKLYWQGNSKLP
# CHRM1 PAM: potentiates human M1 receptor response to acetylcholine. P11229. CHO-K1 hM1, Fluo-8 calcium fluorescence, ACh EC20; 0% = ACh EC20, 100% = maximal ACh. activation, % at 3 µM. 0.088% of 360,000 active; in the data active means activation above about 19%, passing the limit was not always enough
# CHRM5 PAM: CHRM5 positive allosteric modulation; CHO-K1 hM5, Fluo-8 calcium, ACh EC20 PAM; 0% = ACh EC20, 100% = ACh EC100; AID 624038; activation, % at 3 µM; 0.3% of 360,000 active;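 active means activation above the run cutoff, the mean activation of all test compounds plus 3 SD, cut at about 18% in these data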
#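 Assay system – human M5 receptor in CHO-K1 cells · Read-out – % activation, ACh-normalized · Technique – Fluo-8 calcium fluorescence · Dosing – single-point, 3 µM nominal · Incubation – Fluo-8 loading 80 min at 37 °C plus 30 min room temperature · Repeats – singlicate, one well per test compound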
# M5 antag: CHRM5 antagonism in calcium assay. P08912. CHO-hM5 cells, Fluo-8 calcium fluorescence, ACh EC80. inhibition, % at 3 µM. 0.59% of 360,000 active. AID 624040;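 active means inhibition above a per-plate cutoff, the mean of that plate's test compounds plus 3 SD, cut at about 27% in these data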;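 further: 0% = acetylcholine EC80 with DMSO and 100% = DMSO without agonist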
# * hit, by the source's call; . = not tested or not shown.
SMILES,M1 ag,M1 antag,M5 ag,CHRM1 PAM,CHRM5 PAM,M5 antag
COC(=O)C1C2CC[C@@H](CC1OC(=O)c1ccccc1)N2 (stereo partly specified),2,-10,-2,5,-1,-5
COC(=O)C1=C(c2ccccc2)C[C@@H]2CC[C@H]1N2C(=O)NCc1ccc(C(F)(F)F)cc1,-9,21,-9,-29,-12,2
O=C(COc1ccc(Cl)cc1)NC1CN2CCC1CC2 (stereo unspecified),-5,45*,-9,-19,-23,38*
CC(=O)O[C@H]1CC[C@@]2(C)[C@H](C1)C(=O)C[C@H]1[C@@H]3CC[C@@H]4[C@@H](CN5C[C@@H](C)CC[C@H]5[C@@]4(C)O)[C@@H]3C[C@@H]12,-12,100*,-7,-33,-6,10
Cc1ccc(/C=C2\C(=O)NC(=S)N(c3ccccc3F)C2=O)s1,-2,10,1,-5,-6,13
CC(C)S(=O)(=O)N1Cc2ccccc2-n2nncc2C1,-11,47*,-3,-28,-17,13
CCCCCN1C(=O)c2ccccc2[C@@]2(C(=O)OCC)Cc3cc(OC)ccc3[C@@H]12,.,.,-1,.,0,7
CCOc1cccc(CNC2CN3CCC2CC3)c1 (stereo unspecified),-7,14,-13,-13,0,-7
CCOC(=O)c1cccc(C2=C(CNC(C)=O)[C@H]3CC[C@@H](C2)N3Cc2ccccc2)c1,-7,31*,-2,-15,-2,10
Cc1ccc(S(=O)(=O)N[C@@H](CCCCN)C(=O)CCl)cc1,8,-21,39*,3,-16,-8
COC(=O)C(O)(c1ccc(NC(=S)NC(=O)c2ccc(Cl)cc2Cl)cc1)C(F)(F)F (stereo unspecified),21*,22,11,-10,-8,15
Brc1ccc2[nH]cc(/C=N/N3CCCCC3)c2c1,32*,7,20,-5,-1,13
C=Cn1ccnc1P(O)(=S)c1nc(C)c(CCOC(C)=O)s1 (stereo unspecified),-4,-8,3,9,-9,5
COc1ccc(-n2c(O)c(/C=C/C=Nc3ccccc3)c(=O)[nH]c2=O)cc1,22*,17,24*,-11,-14,15
Brc1ccc2c(c1)C(OC1CN3CCC1CC3)c1ccccc1CS2 (stereo unspecified),-8,101*,-1,-24,-19,100*
C[C@H]1OC[C@@H](C[N+](C)(C)C)O1,121*,83*,107*,-10,-12,96*
Cc1nc2ccccc2c(=O)n1-c1ccc(-c2ccccc2)cc1,-5,14,-2,-14,-16,11
COc1ccc(C(=O)C2CCCN(Cc3cnc(C)s3)C2)cc1OC (stereo unspecified),-10,5,-10,-10,-3,-3
CN(CC=CCN(C)P(=S)(N1CC1)N1CC1)P(=S)(N1CC1)N1CC1,-5,-2,-2,6,-6,13
COc1cc(/C=C(/C)[N+](=O)[O-])ccc1OCc1ccccc1Cl,-6,13,-2,12,2,27*
OC(Cc1ccccc1)(c1ccccc1)C1CN2CCC1CC2 (stereo unspecified),-5,98*,-8,-23,-20,90*
COc1ccc2cc(C(=O)C3CCCN(C4CCOCC4)C3)ccc2c1 (stereo unspecified),-7,4,-5,-8,1,16
Cc1noc(C)c1CC(=O)N1CCCC(N2CCN(c3ccccc3F)CC2)C1 (stereo unspecified),-6,7,-3,-1,-5,12
COc1ccc(-n2c(O)c(/C(C)=N/N3CCCCCC3)c(=O)[nH]c2=O)cc1,-1,-12,3,34*,8,-1
CC1C2Cc3ccc(O)cc3[C@]1(C)CCN2CCc1ccccc1 (stereo partly specified),-12,15,-5,-21,-19,8
